In ChEMBL document CHEMBL1137451, “Synthesis and evaluation of antifungal properties of a series of the novel 2-amino-5-oxo-4-phenyl-5,6,7,8-tetrahydroquinoline-3-carbonitrile and its analogues” (Bioorg Med Chem, 2007):

Tests used:
Benjaminiella poitrasii [1] = test: Inhibition of yeast hypha transition at 4 ug/mL after 4 hrs
Benjaminiella poitrasii [2] = test: Inhibition of Benjaminiella poitrasii chitin synthase at 4 ug/mL
Outline: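 Chitin synthase from Benjaminiella poitrasii measured with and without compound at 4 µg/ml, using a non-radioactive chitin synthase assay. Nikkomycin Z used as reference.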

`C[C@@H]([C@H](N)C(=O)N[C@H](C(=O)O)[C@H]1O[C@@H](n2ccc(=O)[nH]c2=O)[C@H](O)[C@@H]1O)[C@H](O)c1ccc(O)cn1` [NIKKOMYCIN] was tested, and the inhibition at 4 µg/mL (Benjaminiella poitrasii [1]) was > 90% and the inhibition (Benjaminiella poitrasii [2]) was > 90%.
